In ChEMBL document CHEMBL1122845, “Inhibitors of blood platelet aggregation. Effects of some 1,2-benzisothiazol-3-ones on platelet responsiveness to adenosine diphosphate and collagen” (J Med Chem, 1985):
Where “and” joins values, the source holds several entries; their conditions need not be identical. Equal entries are not always repeated. Structures can show the parent of a compound that is named as a salt. One block for each molecule: values may come before it.

How the values were obtained:
Cavia porcellus [1] = assay: The compound was tested ex vivo at a dose of 0.04 mmol/kg for ADP induced platelet aggregation in guinea pig; format: functional
Summary of the method: (§1)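 Fasted male rats (~200 g) or guinea pigs (~300 g), n=5-10, dosed orally (5 mL/kg) in 1% methylcellulose; methylcellulose alone as control. Killed with CO2 after 2 h. Vena cava blood citrated (102 mM rat, 129 mM guinea pig); PRP adjusted to 800000/µL (rat) or 500000/µL (guinea pig). EC25 for first-phase ADP aggregation (max 8 µM) interpolated from two 2-fold-spaced ADP levels. Dose ratio = treated/control mean EC25; Student's t-test. Some groups tested as pooled PRP.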

Cavia porcellus [2] = assay: The compound was tested ex vivo at a dose of 0.04 mmol/kg for collagen induced platelet aggregation in guinea pig; format: functional
Summary of the method: (§2)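 Male rats (~200 g) or guinea pigs (~300 g), overnight fasted, n=5-10, received compound orally in 1% methylcellulose (5 mL/kg); vehicle-only controls. After 2 h, CO2 kill and vena cava blood into citrate (102 mM rat, 129 mM guinea pig). PRP set to 800000/µL (rat) or 500000/µL (guinea pig). Collagen EC50 (response of 50 mm; max 50 µg/mL) interpolated from a log plot. Dose ratio = treated/control mean EC50; t-test. Pooled PRP sometimes used.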

Cavia porcellus [3] = assay: Ex vivo inhibition of ADP induced guinea pig platelet aggregation following 0.08 mmol/kg administration.; format: functional; summary of the method: as §1
Cavia porcellus [4] = assay: Ex vivo inhibition of collagen induced guinea pig platelet aggregation following 0.08 mmol/kg administration.; format: functional; summary of the method: as §2
Cavia porcellus [5] = species: Cavia porcellus; assay: The compound was tested ex vivo for ADP induced platelet aggregation in guinea pig; format: functional; summary of the method: as §1
Cavia porcellus [6] = species: Cavia porcellus; assay: The compound was tested ex vivo for collagen induced platelet aggregation in guinea pig; format: functional; summary of the method: as §2
Cavia porcellus [7] = assay: The compound was tested ex vivo at a dose of 0.15 mmol/kg for ADP induced platelet aggregation in guinea pig; format: functional; summary of the method: as §1
Homo sapiens [8] = species: Homo sapiens; assay: (§3) In vitro inhibitory activity against human platelet aggregation in the presence of collagen; format: functional
Summary of the method: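 Aggregation measured photometrically in human citrated PRP (350000 platelets/µL, stirred at 1100 rpm). Compound or saline preincubated 3 min at 37 °C. Collagen at a just-maximal level chosen for each sample (typically 0.7-1.4 µg/mL). Maximum increase in light transmission measured. IC50 = concentration giving 50% inhibition.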

Rattus norvegicus [9] = assay: The compound was tested at a dose of 0.15 mmol/kg ex vivo for ADP induced platelet aggregation in rat; format: functional; summary of the method: as §1
Rattus norvegicus [10] = assay: The compound was tested at a dose of 0.15 mmol/kg ex vivo for collagen induced platelet aggregation in rat; format: functional; summary of the method: as §2
Cavia porcellus [11] = assay: The compound was tested ex vivo at a dose of 0.15 mmol/kg for collagen induced platelet aggregation in guinea pig
Cavia porcellus [12] = assay: The compound was tested ex vivo at a dose of 0.15 mmol/kg for collagen induced platelet aggregation in guinea pig; format: functional; summary of the method: as §2
Rattus norvegicus [13] = assay: The compound was tested ex vivo at a dose of 0.3 mmol/kg for collagen induced platelet aggregation in rat; format: functional; summary of the method: as §2
Rattus norvegicus [14] = assay: The compound was tested ex vivo at a dose of 0.08 mmol/kg for ADP induced platelet aggregation in rat; format: functional; summary of the method: as §1
Rattus norvegicus [15] = assay: The compound was tested ex vivo at a dose of 0.08 mmol/kg for collagen induced platelet aggregation in rat; format: functional; summary of the method: as §2
Rattus norvegicus [16] = assay: The compound was tested ex vivo at a dose of 0.15 mmol/kg for ADP induced platelet aggregation in rat; format: functional; summary of the method: as §1
Rattus norvegicus [17] = assay: The compound was tested ex vivo at a dose of 0.15 mmol/kg for collagen induced platelet aggregation in rat; format: functional; summary of the method: as §2
Cavia porcellus [18] = assay: The compound was tested ex vivo at a dose of 0.3 mmol/kg for ADP induced platelet aggregation in guinea pig; format: functional; summary of the method: as §1
Cavia porcellus [19] = assay: The compound was tested ex vivo at a dose of 0.3 mmol/kg for collagen induced platelet aggregation in guinea pig; format: functional; summary of the method: as §2
Cavia porcellus [20] = assay: The compound was tested ex vivo at a dose of 0.08 mmol/kg for ADP induced platelet aggregation in guinea pig; format: functional; summary of the method: as §1
Cavia porcellus [21] = assay: The compound was tested ex vivo at a dose of 0.08 mmol/kg for collagen induced platelet aggregation in guinea pig; format: functional; summary of the method: as §2
Homo sapiens [22] = species: Homo sapiens; assay: as §3; format: functional, organism-based
Rattus norvegicus [23] = assay: The compound was tested ex vivo at a dose of 0.3 mmol/kg for ADP induced platelet aggregation in rat; format: functional; summary of the method: as §1
Rattus norvegicus [24] = assay: The compound was tested at a dose of 0.3 mmol/kg ex vivo for collagen induced platelet aggregation in rat; format: functional; summary of the method: as §2
Homo sapiens [25] = species: Homo sapiens; assay: In vitro inhibitory activity against human platelet aggregation in the presence of Adenosine diphosphate; format: functional
Summary of the method: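 Human citrated PRP, platelet count adjusted to 350000/µL with autologous platelet-poor plasma. 90 µL PRP preincubated 3 min at 37 °C with compound or saline (DMF vehicle where needed), stirred at 1100 rpm. ADP chosen per preparation to give a clear first-phase response (typically 1 µM). Photometric read-out: maximum rise in light transmission within 1 min. IC50 determined.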

Rattus norvegicus [26] = species: Rattus norvegicus; assay: The compound was tested ex vivo for ADP induced platelet aggregation in rat; format: functional; summary of the method: as §1
Rattus norvegicus [27] = species: Rattus norvegicus; assay: The compound was tested ex vivo for collagen induced platelet aggregation in rat; format: functional; summary of the method: as §2
Cavia porcellus [28] = assay: The compound was tested at a dose of 0.08 mmol/kg ex vivo for collagen induced platelet aggregation in guinea pig; format: functional; summary of the method: as §2
Homo sapiens [29] = assay: The compound was tested ex vivo at a dose of 0.1 mmol/kg for ADP induced platelet aggregation in rat

Compound: Cc1cc(C)c2c(=O)n(CCN3CCCCC3)sc2c1
- Activity (Cavia porcellus [1]): 2.1
- Activity (Cavia porcellus [2]): >21
- Activity (Cavia porcellus [3]): >24
- Activity (Cavia porcellus [4]): >21

- collagen EC50 dose ratio (treated/control) (Cavia porcellus [6]): 4.1
Compound: COc1cc2sn(CCCCCN3CC4CCC(CC4)C3)c(=O)c2cc1OC
- Activity (Cavia porcellus [5]): 1.7

- IC50 (Homo sapiens [8]): 30 µM
Compound: O=c1c2ccccc2sn1CCN1CCCC1
- Activity (Cavia porcellus [7]): 1.9
- Activity (Rattus norvegicus [9]): 0.9
- Activity (Rattus norvegicus [10]): 2.3
- Activity (Cavia porcellus [11]): 13.9

- collagen EC50 dose ratio (treated/control) (Cavia porcellus [12]): >27
Compound: COc1cc2sn(CCCc3ccccn3)c(=O)c2cc1OC
- Activity (Cavia porcellus [7]): 2.4

Compound: O=c1c2ccccc2sn1-c1ccccn1
- Activity (Rattus norvegicus [13]): 0.9

Compound: O=c1c2ccccc2sn1CCN1CCCCC1
- Activity (Cavia porcellus [3]): 1.4
- Activity (Cavia porcellus [4]): 5
- Activity (Rattus norvegicus [14]): 1.7
- Activity (Rattus norvegicus [15]): 4

Compound: O=c1c2ccccc2sn1CCCCN1CCCCC1
- Activity (Cavia porcellus [3]): 1.1
- Activity (Cavia porcellus [4]): 3.4

Compound: O=c1c2cc(Cl)c(Cl)cc2sn1CCN1CC2CCC(CC2)C1
- Activity (Rattus norvegicus [13]): 1

Compound: CN(CCn1sc2ccccc2c1=O)c1ccccc1
- Activity (Rattus norvegicus [16]): 1
- Activity (Rattus norvegicus [17]): 1.1

- collagen EC50 dose ratio (treated/control) (Cavia porcellus [12]): 2.7
Compound: COc1cc2sn(CCCCc3ccccn3)c(=O)c2cc1OC
- Activity (Cavia porcellus [7]): 2.4

Compound: COc1cc2sn(CCN3CC4CCC(CC4)C3)c(=O)c2cc1OC
- Activity (Cavia porcellus [18]): 1
- Activity (Cavia porcellus [19]): 1.9
- Activity (Cavia porcellus [7]): 1.3
- Activity (Cavia porcellus [20]): 1.1
- Activity (Cavia porcellus [21]): 1.7
- IC50 (Homo sapiens [22]): 110 µM
- Activity (Rattus norvegicus [16]): 1.4
- Activity (Rattus norvegicus [17]): 2.9
- Activity (Rattus norvegicus [23]): 1.9
- Activity (Rattus norvegicus [24]): >5.8
- Activity (Cavia porcellus [12]): 1.6

- IC50 (Homo sapiens [25]): > 1 mM
- IC50 (Homo sapiens [22]): 68 µM
Compound: CC(=O)Oc1ccccc1C(=O)O [ASPIRIN]
- Activity (Cavia porcellus [5]): 1
- Activity (Rattus norvegicus [26]): 1.1 and 1
- Activity (Rattus norvegicus [27]): 1.5 and 1.8

Compound: COc1cc(OC)c2c(=O)n(CCN3CCCC3)sc2c1
- Activity (Cavia porcellus [3]): 4.6
- Activity (Cavia porcellus [4]): >31

Compound: COc1cc2sn(CCN3CCCC3)c(=O)c2cc1OC
- Activity (Rattus norvegicus [16]): 1.1
- Activity (Rattus norvegicus [17]): 1.8

Compound: COc1cc2sn(CCCN3CCCCC3)c(=O)c2cc1OC
- Activity (Cavia porcellus [28]): 2.5
- Activity (Cavia porcellus [3]): 1.1

Compound: COc1cc(OC)c2c(=O)n(CCN3CCCCC3)sc2c1
- Activity (Cavia porcellus [3]): >27
- Activity (Cavia porcellus [4]): >10

Compound: O=c1c2ccccc2sn1CCO
- Activity (Rattus norvegicus [13]): 1.3

- collagen EC50 dose ratio (treated/control) (Cavia porcellus [6]): >36
Compound: CCN(CC)CCn1sc2cc(C)cc(C)c2c1=O.O=S(=O)(O)c1ccc2ccccc2c1
- Activity (Cavia porcellus [5]): 2.8

Compound: O=c1c2ccccc2sn1CCCN1CC2CCC(CC2)C1
- Activity (Cavia porcellus [3]): 1.2
- Activity (Cavia porcellus [4]): 1.8

Compound: O=c1c2ccccc2sn1CCCN1CCCC1
- Activity (Cavia porcellus [3]): 2
- Activity (Cavia porcellus [4]): 6.2

Compound: O=c1c2cc(Cl)c(Cl)cc2sn1CCc1ccccn1
- Activity (Rattus norvegicus [16]): 1
- Activity (Rattus norvegicus [17]): 1

Compound: O=c1c2ccccc2sn1CCCCN1CCCC1
- Activity (Cavia porcellus [3]): 1.4
- Activity (Cavia porcellus [4]): 1.9

Compound: CCN(CC)CCn1sc2ccccc2c1=O
- Activity (Rattus norvegicus [16]): 1.3
- Activity (Rattus norvegicus [17]): 2.6

Compound: O=c1c2cc(Cl)c(Cl)cc2sn1CCN1CCCC1
- Activity (Rattus norvegicus [16]): 1.4
- Activity (Rattus norvegicus [17]): 1.8

Compound: CCCCCn1sc2ccccc2c1=O
- Activity (Rattus norvegicus [13]): 1.2

Compound: Clc1ccccc1CN1CCc2sccc2C1 [TICLOPIDINE HYDROCHLORIDE]
- IC50 (Homo sapiens [22]): 1060 µM
- IC50 (Homo sapiens [29]): 2 mM

- collagen EC50 dose ratio (treated/control) (Cavia porcellus [6]): 2
Compound: COc1cc2sn(CCCCCCN3CC4CCC(CC4)C3)c(=O)c2cc1OC
- Activity (Cavia porcellus [5]): 1.1
